# B1: Osa-1-4 twister ribozyme (parent)
# chain: CCGCCUAACACUGCCAAUGCCGGUCCCAAGCCCGGAUAAAAGUGGAGGGGGCGG
# Variants of: B1
# Experiment: self-cleavage, relative activity (ratio to wild type); higher = more cleavage; co-transcriptional
# How it was run: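 For each read, cleavage status was taken from whether upstream sequence was present. The reads came from an Oryza sativa twister ribozyme of 54 nucleotides, whose DNA template was synthesised with 97 % wild-type base and 1 % of each other base at the 48 positions downstream of the cleavage site. The template was transcribed in vitro at 37 °C for 2 h with co-transcriptional self-cleavage, and the RNA was reverse-transcribed using a template-switching oligonucleotide, PCR-amplified and deep-sequenced. Relative activity is the fraction cleaved normalised to wild type.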
row,Variant,self-cleavage
1,CCGCCUAACACUGCCAACGCCGGUCCCAAGACCGGAUAAAAGUGGAGGGGGCGG [C31A U18C],0.04
2,CCGCCUAACACUGCCAAAGCCGGUCCCAAGACCGGAUAAAAGUGGAGGGGGCGG [C31A U18A],0.04
3,CCGCCUAACACUGCCAAGGCCGGUCCCAAGACCGGAUAAAAGUGGAGGGGGCGG [C31A U18G],0.05
4,CCGCCUAACACUGCCAAUGCCGGUCCCAAGACCGGAUAAAAGUGGAGGGUGCGG [C31A G50U],0.04
5,CCGCCUAACACUGCCAAUGCCGGUCCCAAGACCGGAUAAAAGUGGAGGGCGCGG [C31A G50C],0.04
6,CCGCCUAACACUGCCAAUGCCGGUCCCAAGACCGGAUAAAAGUGGAGGGAGCGG [C31A G50A],0.04
7,CCGCCUAACACUGCCAAUGCCGGUCCCAAGACCUGAUAAAAGUGGAGGGGGCGG [C31A G34U],0.04
8,CCGCCUAACACUGCCAAUGCCGGUCCCAAGACCAGAUAAAAGUGGAGGGGGCGG [C31A G34A],0.05
9,CCGCCUAACACUGCCAAUGCCGGUCCCAAGACCCGAUAAAAGUGGAGGGGGCGG [C31A G34C],0.04
10,CCGCCUAACACUGCCAAUGCCGGUCCCAAUCCCGGAUAAAAGAGGAGGGGGCGG [G30U U43A],0.04
11,CCGCCUAACACUGCCAAUGCCGGUCCCAAUCCCGGAUAAAAGGGGAGGGGGCGG [G30U U43G],0.04
12,CCGCCUAACACUGCCAAUGCCGGUCCCAAUCCCGGAUAAAAGCGGAGGGGGCGG [G30U U43C],0.04
13,CCGCCUAACACGGCCAAUGCCGGUCCCAAUCCCGGAUAAAAGUGGAGGGGGCGG [G30U U12G],0.03
14,CCGCCUAACACCGCCAAUGCCGGUCCCAAUCCCGGAUAAAAGUGGAGGGGGCGG [G30U U12C],0.03
15,CCGCCUAACACCGCCAAUGCCGGUCCCAAGACCGGAUAAAAGUGGAGGGGGCGG [C31A U12C],0.02
16,CCGCCUAACACAGCCAAUGCCGGUCCCAAGACCGGAUAAAAGUGGAGGGGGCGG [C31A U12A],0.04
17,CCGCCUAACACGGCCAAUGCCGGUCCCAAGACCGGAUAAAAGUGGAGGGGGCGG [C31A U12G],0.04
18,CCGCCUAACACUGCCAAUGCCGGUCCCAAGACCGGAUAAAAGUGGAGGGGGCGG [C31A],0.04
19,CCGCCUAACACUGCCAAUGCCGGUCCCAAGGCCGGAUAAAAGUGGAGGGGGCGG [C31G],0.11
20,CCGCCUAACACUGCCAAUGCCGGUCCCAAGACCGGAUAAAAGUGGAGGCGGCGG [C31A G49C],0.01
21,CCGCCUAACACUGCCAAUGCCGGUCCCAAGACCGGAUAAAAGUGGAGGAGGCGG [C31A G49A],0.02
22,CCGCCUAACACUGCCAAUGCCGGUCCCAAGACCGGAUAAAAGUGGAGGUGGCGG [C31A G49U],0.02
23,CCGCCUAACACUGCCAAUGCCGGUCCCAAGACCGGAUAAAAGUGGAGGGGGCAG [C31A G53A],0.04
24,CCGCCUAACACUGCCAAUGCCGGUCCCAAGACCGGAUAAAAGUGGAGGGGGCUG [C31A G53U],0.03
25,CCGCCUAACACUGCCAAUGCCGGUCCCAAGACCGGAUAAAAGUGGAGGGGGCCG [C31A G53C],0.01

row,Variant,self-cleavage
1,CCGCCUAACACUACCAAUGCCGGUCCCAAGACCGGAUAAAAGUGGAGGGGGCGG [C31A G13A],0.01
2,CCGCCUAACACUCCCAAUGCCGGUCCCAAGACCGGAUAAAAGUGGAGGGGGCGG [C31A G13C],0.01
3,CCGCCUAACACUUCCAAUGCCGGUCCCAAGACCGGAUAAAAGUGGAGGGGGCGG [C31A G13U],0.02
4,CCGCCUAACACUGCCAAUGCCGGUCCCAAGACCGUAUAAAAGUGGAGGGGGCGG [C31A G35U],0.05
5,CCGCCUAACACUGCCAAUGCCGGUCCCAAGACCGAAUAAAAGUGGAGGGGGCGG [C31A G35A],0.05
6,CCGCCUAACACUGCCAAUGCCGGUCCCAAGACCGCAUAAAAGUGGAGGGGGCGG [C31A G35C],0.03
7,CCGCCUAACACUGCCAAUGCCGGUCCCAAGACCGGAUAAAAGAGGAGGGGGCGG [C31A U43A],0.03
8,CCGCCUAACACUGCCAAUGCCGGUCCCAAGACCGGAUAAAAGGGGAGGGGGCGG [C31A U43G],0.04
9,CCGCCUAACACUGCCAAUGCCGGUCCCAAGACCGGAUAAAAGCGGAGGGGGCGG [C31A U43C],0.03
10,CCGCCUAACACUGCCAAUGCCGGUCCCAAGACCGGAUAAAAGUGGAGGGGGGGG [C31A C52G],0.05
11,CCGCCUAACACUGCCAAUGCCGGUCCCAAGACCGGAUAAAAGUGGAGGGGGAGG [C31A C52A],0.05
12,CCGCCUAACACUGCCAAUGCCGGUCCCAAGACCGGAUAAAAGUGGAGGGGGUGG [C31A C52U],0.05
13,CCGCCUAAGACUGCCAAUGCCGGUCCCAAGACCGGAUAAAAGUGGAGGGGGCGG [C31A C9G],0.04
14,CCGCCUAAAACUGCCAAUGCCGGUCCCAAGACCGGAUAAAAGUGGAGGGGGCGG [C31A C9A],0.02
15,CCGCCUAAUACUGCCAAUGCCGGUCCCAAGACCGGAUAAAAGUGGAGGGGGCGG [C31A C9U],0.03
16,CCGCCUAACACUGCCAAUGCCGGUCCCAAGACCGGAUAAAAGUGGACGGGGCGG [C31A G47C],0.02
17,CCGCCUAACACUGCCAAUGCCGGUCCCAAGACCGGAUAAAAGUGGAAGGGGCGG [C31A G47A],0.02
18,CCGCCUAACACUGCCAAUGCCGGUCCCAAGACCGGAUAAAAGUGGAUGGGGCGG [C31A G47U],0.02
19,CCGCCUAACACUGCCAAUGCCGGCCCCAAGACCGGAUAAAAGUGGAGGGGGCGG [C31A U24C],0.02
20,CCGCCUAACACUGCCAAUGCCGGACCCAAGACCGGAUAAAAGUGGAGGGGGCGG [C31A U24A],0.02
21,CCGCCUAACACUGCCAAUGCCGGGCCCAAGACCGGAUAAAAGUGGAGGGGGCGG [C31A U24G],0.01
22,CCGCCUAACACUGCCAAUGCCGGUCCCAAGACCGGAUAAAAGUGGAGCGGGCGG [C31A G48C],0.02
23,CCGCCUAACACUGCCAAUGCCGGUCCCAAGACCGGAUAAAAGUGGAGAGGGCGG [C31A G48A],0.02
24,CCGCCUAACACUGCCAAUGCCGGUCCCAAGACCGGAUAAAAGUGGAGUGGGCGG [C31A G48U],0.01

# Reference: the RNAGym collection of RNA variant scans (doi:10.1002/anie.201605470)
